Test [1] concerns HUVEC. The test is described as follows: Cytotoxicity against human HUVEC after 48 hrs by MTT assay. The test is classed as cell-based. A general note: Tetrazolium dyes change colour on reduction, which living cells bring about.
The test system of test [2] is HCT-116. The test is described as follows: Cytotoxicity against human HCT116 cells after 48 hrs by MTT assay. The test is classed as functional, cell-based. As to conditions: HCT-116, 48 h.
Test [3] in a line: Cytotoxicity against human SPCA2 cells after 48 hrs by MTT assay. The test is classed as functional, cell-based. As to conditions: SPCA2, 48 h.
The subject of test [4] is HeLa. The test is described as follows: Cytotoxicity against human HeLa cells after 48 hrs by MTT assay. The test is classed as functional, cell-based.
The subject of test [5] is CNE. The test is described as follows: Cytotoxicity against human CNE cells after 48 hrs by MTT assay. The test is classed as functional, cell-based.
Test [6] has as its system HepG2. The test is described as follows: Cytotoxicity against human HepG2 cells after 48 hrs by MTT assay. The test is classed as functional, cell-based. The following applies: HepG2, 48 h.
The subject of test [7] is HCT-116. The test is described as follows: Cell cycle arrest in human HCT116 cells assessed as accumulation at S phase after 48 hrs using propidium iodide staining by FACS analysis (reference value: 23.29%). The test is classed as functional. The gist of the method:
(§1)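 HCT116 cells exposed 48 h to compound at 3 and 5 µM, with untreated cells as control. Cells were stained with propidium iodide, and DNA content was measured by flow cytometry. Read-out is the percentage of cells in G1, S and G2 phases.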
On the technique in general: Flow cytometry measures light scatter and fluorescence of single cells or particles in a stream.

Test [8] has as its system HCT-116. The test is described as follows: Induction of apoptosis in human HCT116 cells assessed as change in mitochondrial membrane potential after 24 hrs by JC-1 staining. The test is classed as functional, cell-based. Summed up:
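HCT116 cells treated 24 h at 3 and 5 µM, with untreated cells as 24 h control. Cells were stained with JC-1 and viewed by fluorescence microscopy. Monomer was excited at 514 nm with emission 515–545 nm (green); J-aggregates were excited at 585 nm with emission 570–600 nm (red). Potential loss is read as a red-to-green shift.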

Test [9] concerns HCT-116. The test is described as follows: Cell cycle arrest in human HCT116 cells assessed as accumulation at G1 phase after 48 hrs using propidium iodide staining by FACS analysis (reference value: 39.08%). The test is classed as functional. Summed up:
as §1

Molecules are shown by their SMILES. Active and inactive are the calls of the source. The calls are words filed in the database; no cut-off is given here.

For `CCOP(=O)(OCC)C(NC(=O)c1cc(O)c2c(c1)C(=O)c1cccc(O)c1C2=O)c1cccc(C)c1` (stereo not given), the IC50 in test [1] is > 100 µM; in test [2] it was 45.4 µM; in [3], 67.7 µM; in test [4], 73.3 µM; in test [5], 74.2 µM; in test [6], 62.2 µM.

For `CCOP(=O)(OCC)C(NC(=O)c1cc(O)c2c(c1)C(=O)c1cccc(O)c1C2=O)c1ccc(OC)cc1` (stereo not given), the IC50 in test [1] is > 100 µM; in test [2], 22.1 µM; in test [3], 38.9 µM; in [4], 40.1 µM; in [5], 42.9 µM; in [6], 44.4 µM.

Regarding `CCOP(=O)(OCC)C(NC(=O)c1cc(O)c2c(c1)C(=O)c1cccc(O)c1C2=O)c1ccccc1Br` (stereo not given), the IC50 was > 100 µM in test [1]; 48.9 µM in test [2]; 85.5 µM in test [3]; 79.6 µM in [4]; 55.7 µM in test [5]; 88.3 µM in test [6].

Regarding `CCOP(=O)(OCC)C(NC(=O)c1cc(O)c2c(c1)C(=O)c1cccc(O)c1C2=O)c1ccccc1OC` (stereo not given), the IC50 in test [1] was > 100 µM; in test [2], 8.37 µM; in [3], 15 µM; in [4], 25.6 µM; in test [5], 28.6 µM; in test [6] it was 30 µM.

Consider `CCOP(=O)(OCC)C(NC(=O)c1cc(O)c2c(c1)C(=O)c1cccc(O)c1C2=O)c1ccc(C)cc1` (stereo not given), for which the IC50 in [1] is > 100 µM; in test [2], 54.3 µM; in test [3], 74.4 µM; in test [4], 89 µM; in [5], 79.4 µM; in test [6], 77.9 µM.

As for `CCOP(=O)(OCC)C(NC(=O)c1cc(O)c2c(c1)C(=O)c1cccc(O)c1C2=O)c1ccccc1` (stereo not given), the IC50 in test [1] is > 100 µM; in test [2], 17.8 µM; in test [3], 27.4 µM; in test [4], 38.2 µM; in test [5], 34.3 µM; in [6] it was 39.2 µM.

Take `CCOP(=O)(OCC)C(NC(=O)c1cc(O)c2c(c1)C(=O)c1cccc(O)c1C2=O)c1c2ccccc2cc2ccccc12` (stereo not given): the IC50 in [1], in test [2], in test [3], in test [4], in test [5] and in [6] was > 100 µM in each case.

Turning to `O=c1[nH]cc(F)c(=O)[nH]1` [FLUOROURACIL], the Activity is 28% in test [7] and 65.6% in [9]. Moreover, the outcome in test [8] was Active. The IC50 in [1] amounted to 56 µM; in [2], 5.78 µM; in test [3], 42.2 µM; in test [4], 35.3 µM; in test [5] it was 40.2 µM; in test [6] it was 30 µM.

`CCOP(=O)(OCC)C(NC(=O)c1cc(O)c2c(c1)C(=O)c1cccc(O)c1C2=O)c1ccc(Cl)cc1` (stereo not given): the half-inhibitory concentration (IC50) is > 100 µM in test [1]; 61.2 µM in test [2]; 89.5 µM in [3]; 87.5 µM in [4]; 55.8 µM in [5]; 87.3 µM in [6].

For the compound `CCOP(=O)(OCC)C(NC(=O)c1cc(O)c2c(c1)C(=O)c1cccc(O)c1C2=O)c1ccc2ccccc2c1` (stereo not given), the IC50 in [1], in [2], in test [3], in [4], in test [5] and in test [6] was > 100 µM each time.

With `CCOP(=O)(OCC)C(NC(=O)c1cc(O)c2c(c1)C(=O)c1cccc(O)c1C2=O)c1ccc(F)cc1` (stereo not given), the IC50 in test [1] was > 100 µM; in test [2], 57.8 µM; in test [3], 24.3 µM; in [4], 95.4 µM; in test [5], 34.6 µM; in [6] it was 59.4 µM.

As to `CCOP(=O)(OCC)C(NC(=O)c1cc(O)c2c(c1)C(=O)c1cccc(O)c1C2=O)c1cccc(Cl)c1` (stereo not given), the IC50 in [1] was > 100 µM; in [2], 22.4 µM; in [3] it was 77 µM; in test [4], 73.2 µM; in test [5] it was 45.6 µM; in test [6], 72 µM.

Turning to `CCOP(=O)(OCC)C(NC(=O)c1cc(O)c2c(c1)C(=O)c1cccc(O)c1C2=O)c1ccc(Br)cc1` (stereo not given), the IC50 was > 100 µM in [1]; 65.5 µM in test [2]; 88.2 µM in test [3]; 98.2 µM in test [4]; 42.5 µM in test [5]; 94.2 µM in test [6].

With `CCOP(=O)(OCC)C(NC(=O)c1cc(O)c2c(c1)C(=O)c1cccc(O)c1C2=O)c1cccc(F)c1` (stereo not given), the IC50 is > 100 µM in [1]; 16.7 µM in [2]; 55.4 µM in test [3]; 64.8 µM in [4]; 49.2 µM in [5]; 56.8 µM in [6].

With `CCOP(=O)(OCC)C(NC(=O)c1cc(O)c2c(c1)C(=O)c1cccc(O)c1C2=O)c1ccccc1Cl` (stereo not given), the 50% inhibitory concentration (IC50) in test [1] is > 100 µM; in test [2], 48.2 µM; in [3], 28.3 µM; in [4] it was 35.2 µM; in test [5] it was 68 µM; in test [6], 39.2 µM.

`CCOP(=O)(OCC)C(NC(=O)c1cc(O)c2c(c1)C(=O)c1cccc(O)c1C2=O)c1ccccc1F` (stereo not given): the IC50 in [1] is > 100 µM; in [2] it was 36.6 µM; in test [3], 79.9 µM; in test [4], 94.2 µM; in [5] it was 67.6 µM; in [6] it was 71.2 µM.

Regarding `CCOP(=O)(OCC)C(NC(=O)c1cc(O)c2c(c1)C(=O)c1cccc(O)c1C2=O)c1cccc(Br)c1` (stereo not given), the IC50 is > 100 µM in test [1]; 40.2 µM in test [2]; 75.4 µM in test [3]; 78.2 µM in test [4]; 40.1 µM in test [5]; 62.4 µM in test [6].

What is called IC50 is the point on the concentration scale where inhibition reaches its midpoint. A low value points to higher potency.
